MsrA inhibitor: inhibitors of bovine MsrA. purified bovine MsrA, absorbance read-out. inhibition, % at 15.5 µM. actives 0.75% (n = 360,000);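 note: 0% = vehicle wells with enzyme and 100% = reference inhibitor wells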
ASAP1 inh: ASAP1 ArfGAP inhibition; ASAP1-stimulated ARF1 GTP hydrolysis, GDP FP detection; inhibition, % at 16.5 µM; actives 0.19% (n = 360,000); AID 624377; in the data active = inhibition above about 25%;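 note: 0% = vehicle with enzyme and substrate and 100% = no enzyme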
Target sequence (Q9ULH1 325-724 limits assumed): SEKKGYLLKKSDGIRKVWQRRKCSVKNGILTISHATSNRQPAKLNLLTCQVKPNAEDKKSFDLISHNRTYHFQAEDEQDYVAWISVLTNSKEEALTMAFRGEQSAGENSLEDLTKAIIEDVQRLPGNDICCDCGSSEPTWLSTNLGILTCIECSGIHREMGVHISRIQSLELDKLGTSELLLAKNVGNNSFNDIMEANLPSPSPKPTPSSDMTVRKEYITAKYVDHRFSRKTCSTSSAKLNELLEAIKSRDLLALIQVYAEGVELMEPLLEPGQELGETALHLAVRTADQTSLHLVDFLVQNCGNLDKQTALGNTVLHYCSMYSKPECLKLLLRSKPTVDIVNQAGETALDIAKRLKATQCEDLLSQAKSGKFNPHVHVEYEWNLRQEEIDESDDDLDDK
ARFGAP1 inhibitor: inhibitors of rat ARFGAP1; Arfgap1-stimulated ARF1 GTP hydrolysis, GDP FP detection; inhibition, % at 16.5 µM; actives 0.26% (n = 360,000); Q62848;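 active = inhibition above a per-plate limit, mean inhibition of low control wells plus 3 SD, cut at about 25% in these data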;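 note: 0% = DMSO wells with enzyme and 100% = wells lacking Arfgap1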
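Material: rat Arfgap1 catalytic domain, aa 1-136; also added: human ARF1(Δ1-17)-GTP substrate; compound dosing: one concentration, 16.5 µM, DMSO 1.26%; incubation: GTP hydrolysis reaction 2 h at 25 °C; measured by: Tracer-displacement fluorescence polarization with EDTA stop, 620/688 nm; evaluation: % inhibition from polarization; repeats: one replicate per compound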
bovine MsrA act: activates bovine MsrA enzyme. purified bovine MsrA, absorbance read-out. activation, % at 10.6 µM. actives 0.3% (n = 360,000); in the data active = activation above about 7.5%;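 note: 0% = vehicle and 100% = reference activator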
MsrA conf: confirmation of bovine MsrA inhibitors; shares compounds with MsrA inhibitor; purified bovine MsrA, absorbance read-out; actives 41% (n = 2,300); AID 651822; inhibition, % at 15.5 µM;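 note: coupled to thioredoxin reductase with NADPH and selenocystamine and DMSO as substrate; 0% = vehicle only and 100% = full effect of reference inhibitor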
Active calls of the source: *; nt = no result shown. Shown are actives, neighbours in structure and some others; about 1.4% of the full set was active somewhere. Cut-off read from the data, not from the text of the source, unless noted: active = inhibition above about 4.5%; inactive = the rest.

SMILES	MsrA inhibitor	ASAP1 inh	ARFGAP1 inhibitor	bovine MsrA act	MsrA conf
Cc1cc(N(CCCl)CCCl)ccc1/C=N/NC(=O)c1ccco1	4.8*	-1.7	-5.0	-13.4	2.8
C/C(=N\NC(=O)c1ccccc1Cl)c1c(O)n(C2CCCCC2)c(=O)[nH]c1=O	3.7	-18.2	-2.4	-6.2	nt
CNC(=S)N1CCN(CCN=Cc2c(O)n(-c3ccc(C)cc3)c(=S)[nH]c2=O)CC1	4.7*	-8.1	-4.5	-5.8	2.7
Cc1cc(C)c(-n2c(O)c(/C=N/N3CCCCC3c3cccnc3)c(=O)[nH]c2=O)c(C)c1 (stereo not given)	1.0	-1.3	-13.5	-1.0	nt
COc1cccc(C(c2nnnn2C(C)(C)C)N2CCC3(CC2)C(=O)NCN3c2ccccc2)c1OC (stereo not given)	0.2	-5.8	-4.5	-1.0	nt
Cn1c(O)c(C=Nc2ccccc2)c(=O)n(C)c1=O	5.1*	-15.4	-4.2	-6.2	4.8*
N#CCCn1cc(C(=O)Nc2ccccc2Br)c(-c2ccc([N+](=O)[O-])cc2)n1	46.6*	12.4	11.6	2.9	0.5
CC(C)n1c(O)c(C=NCc2cccnc2)c(=O)[nH]c1=S	4.9*	-8.1	-8.8	-4.9	5.2*
O=C(NN=Cc1ccc(N(CCCl)CCCl)cc1)c1cccnc1	5.2*	11.6	-11.7	-5.6	4.3
COC(=O)C1=C(c2ccc(F)cc2F)C[C@@H]2CC[C@H]1N2C(=O)NCc1ccc(C(F)(F)F)cc1	-0.1	-3.1	11.6	-0.8	nt
C/C(=N\NC(=O)c1ccccc1O)c1c(O)n(C2CCCCC2)c(=O)[nH]c1=O	5.0*	8.4	6.6	-5.1	6.7*
CC(C)c1ccc(-n2c(O)c(C=NC(CCS(C)=O)C(=O)O)c(=O)[nH]c2=S)cc1 (stereo not given)	5.1*	0.1	-4.3	-4.3	4.3
CCOC(=O)c1c(C=O)c2ccccc2n1Cc1ccccc1	4.9*	-5.7	3.4	-2.0	5.0*
CN1CC(C(=O)c2cccc(C(F)(F)F)c2)C(c2ccc(Cl)cc2)C1 (stereo not given)	-0.8	-0.6	-3.8	-0.6	nt
COC(=O)C1=C(C)NC(=S)NC1c1ccc(N(CCCl)CCCl)cc1Cl (stereo not given)	1.8	5.7	-10.1	-0.7	nt
COc1cc2c(cc1O)CC1c3c(cc(O)c(OC)c3-2)CCN1C (stereo not given)	9.7*	9.5	13.6	-0.7	9.5*
CCC(=O)OC1CCC2C3CCC4CC(=O)C=CC4(C)C3CCC12C (stereo not given)	0.8	-2.6	5.5	-2.3	nt
COC(=O)C1=C(c2ccc(F)cc2F)C[C@@H]2CC[C@H]1N2C(=O)NCCOc1ccc(OC)cc1	nt	nt	nt	-9.0	nt
O=C(O)C(Br)CBr (stereo not given)	-0.2	-11.5	4.5	-3.7	nt
C=CCn1c(O)c(/C=N/N2CCCCC2c2cccnc2)c(=O)[nH]c1=S (stereo not given)	5.8*	-18.9	-8.6	-4.6	4.2
O=C(NN=Cc1ccc(N(CCCl)CCCl)cc1)c1cccc([N+](=O)[O-])c1	1.0	-0.3	3.7	-3.9	nt
Cc1ccc(C)c(Cn2c(C(=O)O)c(C=O)c3ccccc32)c1	0.2	0.9	9.6	-5.4	nt
CCCCC1(CC)COP(=O)(OCC(Cl)(Cl)Cl)OC1 (stereo not given)	-1.1	4.7	5.0	-7.0	nt
CN(C)c1ccc(/C=C2/C(=O)NC(=O)N(CCc3ccc(F)cc3)C2=O)cc1	3.7	-1.1	3.5	-4.1	nt
CN(C)c1ccc(/C=C2\C(=O)NC(=O)N(Cc3ccc(F)cc3)C2=O)cc1	4.9*	-14.5	-12.4	-3.4	4.6*
SMILES	MsrA inhibitor	ASAP1 inh	ARFGAP1 inhibitor	bovine MsrA act	MsrA conf
CN(C)c1ccc(C(=O)c2ccc(N(C)C)cc2)cc1	5.0*	4.2	-2.0	-7.8	3.5
COc1cc(N2CCOCC2)ccc1C=C1C(=O)NC(=O)NC1=O	3.5	-1.0	1.4	-6.5	nt
O=C1NC(=O)C(=Cc2ccc(N3CCOCC3)cc2)C(=O)N1	6.0*	1.0	9.2	-2.6	3.1
C[C@@H]1CN([C@@H](C)CO)C(=O)CCCn2nncc2CO[C@H]1CN(C)C(=O)Oc1ccccc1	-0.4	3.4	-2.6	-2.1	nt
Cc1cccc(-n2c(O)c(C=NCCN3CCNCC3)c(=O)[nH]c2=S)c1	2.4	-5.2	2.2	-2.8	nt
CS(=O)(=O)N1Cc2ccccc2-n2nncc2C1	3.3	6.5	-2.4	0.4	nt
CCCC(=O)Nc1ccc(N2CCN(CC)CC2)c(Cl)c1	0.5	3.7	5.0	-0.6	nt
CCCC(=O)NC1=C(N2CC2)C(=O)C(NC(=O)CCC)=C(N2CC2)C1=O	4.7*	0.8	-18.5	-2.5	0.8
